Experimental data: ChEMBL document CHEMBL3526140, “Prediction of human intestinal absorption of the prodrug temocapril by in situ single-pass perfusion using rat intestine with modified hydrolase activity” (Drug Metab Dispos, 2011)

Key:
[1] = Permeability in Wistar rat jejunum pre-perfused with 400 uM CES inhibitor BNPP at 100 uM at pH 6.4 by in-situ single-pass perfusion method; type: ADME, tissue-based; conditions: other: in-situ single-pass perfusion of the jejunum, pH 6.4, with BNPP (CES inhibitor) 400 uM, read-out: Peff (converted)
Method in brief: (§1)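 Fasted, pentobarbital-anesthetized rats. Jejunum pre-perfused with BNPP (400 µM) for 40 min to inhibit CES. Lumen then perfused at 0.2 ml/min with 100 μM drug in phosphate buffer (pH 5.4 or 6.4). Vascular side received Krebs–Henseleit buffer (pH 7.4) at 2.5 ml/min. Luminal drug quantified by HPLC; Peff normalized to 10 cm segment; mean ± S.D., n = 3.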

Jejunum [2] = assay: Apparent absorption clearance in Wistar rat jejunum at 100 uM at pH 6.4 by in-situ single-pass perfusion method; type: ADME, tissue-based; conditions: in vivo
Method in brief: (§2)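 Rats fasted 18–24 h, anesthetized with intraperitoneal pentobarbital. Isolated cannulated jejunal segment kept at 37°C in Krebs–Henseleit buffer with 3% BSA and 10 mM glucose. Vascular perfusion with Krebs–Henseleit (pH 7.4) at 2.5 ml/min. Lumen perfused at 0.2 ml/min with phosphate buffer (pH 5.4, 6.4 or 7.4) containing 100 µM drug plus FD-4. Luminal and vascular samples assayed by HPLC (UV 258 nm). Parameters normalized to 10 cm intestine. Mean ± S.D., n = 3–6.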

Jejunum [3] = assay: Intracellular drug level in Wistar rat jejunum at 100 uM at pH 5.4 by in-situ single-pass perfusion method; type: ADME, tissue-based; conditions: in vivo; method in brief: as §2
[4] = Drug hydrolysis in Wistar rat jejunal S9 fraction assessed as rate of hydrolysis per mg protein; type: ADME, Jejunum
Method in brief: (§3)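 Duodenal or jejunal mucosa from fasted rats homogenized in 50 mM HEPES (pH 7.4) with 1.15% KCl; S9 is the 9000 g supernatant. S9 pre-incubated 5 min at 37°C, then drug added at 10–500 µM final (1% DMSO). Run for 20 min, stopped with acetonitrile, temocaprilat formed measured by HPLC. Km and Vmax from Michaelis–Menten nonlinear fit. Inhibitor (1 mM BNPP) pre-incubated 5 min. Results as % of control.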

[5] = Drug hydrolysis in Wistar rat duodenal S9 fraction; type: ADME, Duodenum; method in brief: as §3
Jejunum [6] = assay: Drug uptake in Wistar rat jejunum pre-perfused with 400 uM CES inhibitor BNPP assessed as rate of drug disappearance at 100 uM at pH 6.4 by in-situ single-pass perfusion method; type: ADME, tissue-based; conditions: in vivo
Method in brief: (§4)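 Same in situ jejunal single-pass perfusion, with carboxylesterase blocked by pre-perfusing the lumen with 400 µM BNPP for 40 min. Then 100 µM drug in luminal phosphate buffer (pH 5.4 or 6.4) at 0.2 ml/min. Vascular Krebs–Henseleit (pH 7.4) at 2.5 ml/min. Luminal, vascular and tissue levels measured by HPLC. Rates are luminal disappearance and appearance in lumen or mesenteric vein. Mean ± S.D., n = 3.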

Jejunum [7] = assay: Intracellular drug level in Wistar rat jejunum at 100 uM at pH 7.4 by in-situ single-pass perfusion method; type: ADME, tissue-based; conditions: in vivo, pH 7.4, 100 µM; method in brief: as §2
Jejunum [8] = assay: Apparent absorption clearance in Wistar rat jejunum at 100 uM at pH 7.4 by in-situ single-pass perfusion method; type: ADME, tissue-based; conditions: in vivo, pH 7.4, 100 µM; method in brief: as §2
Jejunum [9] = assay: Intracellular drug level in Wistar rat jejunum treated with Temocaprilat at 100 uM at pH 7.4 by in-situ single-pass perfusion method; type: ADME, tissue-based; conditions: in vivo, pH 7.4, 100 µM
[10] = Drug hydrolysis in intact Wistar rat jejunal S9 fraction at 500 uM assessed per mg protein in presence of 1000 uM CES inhibitor BNPP; type: ADME, Jejunum; conditions: s9, 500 µM
Method in brief: (§5)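 Jejunal mucosal homogenate or S9 (HEPES pH 7.4/KCl) taken from intact jejunum, or after 40 min perfusion with or without 400 µM BNPP. Protein at 400 µg/ml incubated at 37°C with 500 µM drug. Added BNPP (100 or 1000 µM) pre-incubated 5 min. Temocaprilat formed measured by HPLC and given as nmol/min/mg protein and % of control. Mean ± S.D., n = 4.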

Jejunum [11] = assay: Intracellular drug level in Wistar rat jejunum at 100 uM at pH 6.4 by in-situ single-pass perfusion method; type: ADME, tissue-based; conditions: in vivo; method in brief: as §2
Jejunum [12] = assay: Drug hydrolysis in intact Wistar rat jejunum mucosal homogenate at 500 uM assessed per mg protein in presence of 100 uM CES inhibitor BNPP; type: ADME, tissue-based; conditions: tissue homogenate; method in brief: as §5
Jejunum [13] = assay: Drug uptake in Wistar rat jejunum pre-perfused with 400 uM CES inhibitor BNPP assessed as rate of drug disappearance at 100 uM at pH 5.4 by in-situ single-pass perfusion method; type: ADME, tissue-based; conditions: in vivo, pH 5.4, 100 µM; method in brief: as §4
Jejunum [14] = assay: Apparent hydrolytic clearance in Wistar rat jejunum pre-perfused with 400 uM CES inhibitor BNPP at 100 uM at pH 6.4 by in-situ single-pass perfusion method; type: ADME, tissue-based; conditions: in vivo, pH 6.4, 100 µM; method in brief: as §4
Jejunum [15] = assay: Intracellular drug level in Wistar rat jejunum treated with Temocaprilat at 100 uM at pH 6.4 by in-situ single-pass perfusion method; type: ADME, tissue-based; conditions: in vivo
Jejunum [16] = assay: Apparent absorption clearance in Wistar rat jejunum pre-perfused with 400 uM CES inhibitor BNPP at 100 uM at pH 6.4 by in-situ single-pass perfusion method; type: ADME; conditions: in vivo, pH 6.4, 100 µM; method in brief: as §4
[17] = Drug hydrolysis in Wistar rat duodenal S9 fraction in presence of 1 mM CES inhibitor BNPP; type: ADME, Duodenum; method in brief: as §3
Jejunum [18] = assay: Drug uptake in Wistar rat jejunum pre-perfused with 400 uM CES inhibitor BNPP assessed as rate of temocaprilat appearance at 100 uM at pH 6.4 by in-situ single-pass perfusion method; type: ADME; conditions: in vivo, pH 6.4, 100 µM; method in brief: as §4
[19] = Permeability in Wistar rat jejunum pre-perfused with 400 uM CES inhibitor BNPP at 100 uM at pH 5.4 by in-situ single-pass perfusion method; type: ADME, tissue-based; conditions: other: in-situ single-pass perfusion of the jejunum, pH 5.4, with BNPP (CES inhibitor) 400 uM, read-out: Peff (converted); method in brief: as §1
[20] = Drug hydrolysis in Wistar rat jejunal S9 fraction; type: ADME, Jejunum; method in brief: as §3
[21] = Drug hydrolysis in Wistar rat duodenal S9 fraction assessed as rate of hydrolysis per mg protein; type: ADME, Duodenum; method in brief: as §3
Jejunum [22] = assay: Drug hydrolysis in perfused Wistar rat jejunum mucosal homogenate at 500 uM assessed per mg protein in presence of 400 uM CES inhibitor BNPP; type: ADME, tissue-based; conditions: tissue homogenate; method in brief: as §5
[23] = Partition coefficient, log P between n-octanol and phosphate buffer at pH 7.4; type: physicochemical
[24] = Drug hydrolysis in Wistar rat jejunal S9 fraction in presence of 1 mM CES inhibitor BNPP; type: ADME, Jejunum; method in brief: as §3
Jejunum [25] = assay: Drug uptake in Wistar rat jejunum pre-perfused with 400 uM CES inhibitor BNPP assessed as rate of drug appearance at 100 uM at pH 6.4 by in-situ single-pass perfusion method; type: ADME, tissue-based; conditions: in vivo, pH 6.4, 100 µM; method in brief: as §4
Jejunum [26] = assay: Drug hydrolysis in intact Wistar rat jejunum mucosal homogenate at 500 uM assessed per mg protein; type: ADME, tissue-based; conditions: tissue homogenate; method in brief: as §5
Jejunum [27] = assay: Apparent absorption clearance in Wistar rat jejunum pre-perfused with 400 uM CES inhibitor BNPP at 100 uM at pH 5.4 by in-situ single-pass perfusion method; type: ADME, tissue-based; conditions: in vivo, pH 5.4, 100 µM; method in brief: as §4

Papp at 100 µM [1]: 38.7 ×10⁻⁶ cm/s
CL(app) (Jejunum [2]): 1.59 µL/min
Drug uptake (Jejunum [3]): 5.46 nmol/g
Vmax [4]: 5.11 nmol/min/mg
Km [5]: 47.4 µM
CL (Jejunum [6]): 2.44 nmol/min
Drug uptake (Jejunum [7]): 1.02 nmol/g
CL(app) (Jejunum [8]): 1.23 µL/min
Drug uptake (Jejunum [9]): 17.6 nmol/g
Drug degradation [10]: 0.488 nmol/min
Drug uptake (Jejunum [11]): 1.83 nmol/g
Drug degradation (Jejunum [12]): 2.23 nmol/min
CL (Jejunum [13]): 2.98 nmol/min
CL (Jejunum [14]): 19.5 µL/min
Drug uptake (Jejunum [15]): 18.1 nmol/g
CL(app) (Jejunum [16]): 7.64 µL/min
Stability [17]: Stable
CL (Jejunum [18]): 0.604 nmol/min
Papp at 100 µM [19]: 49.8 ×10⁻⁶ cm/s
Km [20]: 47.3 µM
Vmax [21]: 5.2 nmol/min/mg
Drug degradation (Jejunum [22]): 2.05 nmol/min
logD [23]: 0.1
Stability [24]: Stable
CL (Jejunum [25]): 0.696 nmol/min
Drug degradation (Jejunum [26]): 4.17 nmol/min
CL(app) (Jejunum [27]): 10.6 µL/min
Compound: CCOC(=O)[C@H](CCc1ccccc1)N[C@H]1CS[C@H](c2cccs2)CN(CC(=O)O)C1=O [TEMOCAPRIL]
